# Experimental data collected from several papers.
# Organism: Staphylococcus aureus
# Observed: microbial growth
Structure (SMILES),assay,test system,setting,MIC
CCCCCCC#Cc1cncc(-c2nnc(SCc3ccc([N+](=O)[O-])cc3)n2CCCN)c1,broth dilution,MRSA,,8 µg/mL
CN1CCN(CCNCc2cc3ccccc3nc2SCc2ccccc2)CC1,broth dilution,,,64 µg/mL
CCCCCCC#Cc1cncc(-c2nnc(SCc3cc([N+](=O)[O-])cc([N+](=O)[O-])c3)n2CCOC2OC(CN)C(O)C2O)c1 (centres unmarked),broth dilution,MRSA,,> 64 µg/mL
CC(=O)NC[C@H]1CN(c2ccc(N3CCOCC3)c(F)c2)C(=O)O1,,MRSA,,1 µg/mL
CCCCCCCCN=c1ccn(CCCCCCCCCCn2ccc(=NCCCCCCCC)cc2)cc1,,MRSA USA300,drug-resistant strain,0.5 µM
COc1cccc(OC)c1C(=O)N[C@@H]1C(=O)N2[C@@H]1SC(C)(C)[C@@H]2C(=O)O,broth dilution,USA300,,> 64 µg/mL
CC[C@H]1OC(=O)[C@H](C)[C@@H](O[C@H]2C[C@@](C)(OC)[C@@H](O)[C@H](C)O2)[C@H](C)[C@@H](O[C@@H]2O[C@H](C)C[C@H](N(C)C)[C@H]2O)[C@](C)(O)C[C@@H](C)/C(=N\OCOCCOC)[C@H](C)[C@@H](O)[C@]1(C)O,agar dilution,ATCC25923,,2 µg/mL
Cc1onc(-c2ccccc2)c1C(=O)N[C@@H]1C(=O)N2[C@@H]1SC(C)(C)[C@@H]2C(=O)O,,ATCC29213 MSSA,drug-resistant strain,0.25 µg/mL
CC1(C)S[C@@H]2[C@H](NC(=O)[C@H](N)c3ccccc3)C(=O)N2[C@H]1C(=O)O,agar dilution,ATCC29213,,16 µg/mL
CCCCCCCCCCCC[N+](C)(C)Cc1ccccc1,,ATCC33591 MRSA,drug-resistant strain,32 µM
CC(=O)NC[C@H]1CN(c2ccc(N3CCOCC3)c(F)c2)C(=O)O1,broth dilution,ATCCBAA44 BAA44,,0.5 µg/mL
O=C(O)c1cn(C2CC2)c2cc(N3CCNCC3)c(F)cc2c1=O,broth dilution,ATCC25923,16 h,6.25 µM
Cc1ccc2[nH]nc(-c3nnc(Nc4ccc(F)cc4Cl)s3)c2c1,,ATCC29213,,29.7 µg/mL
Brc1ccc2nc(SCc3ccccc3)c(CNCc3ccc(CN4CCCC4)cc3)cc2c1,broth dilution,,,32 µg/mL
C=C[C@]1(C)C[C@@H](OC(=O)CS[C@@H]2C[C@H]3CC[C@@H](C2)N3C)[C@]2(C)[C@H](C)CC[C@]3(CCC(=O)[C@H]32)[C@@H](C)[C@@H]1O,agar dilution,ATCC43300,,0.0625 µg/mL
CC1(C)S[C@@H]2[C@H](NC(=O)[C@H](N)c3ccccc3)C(=O)N2[C@H]1C(=O)O,broth dilution,MRSA,,345 µM
COc1cc2cc(CNCCC3CCN(C4CCCC4)CC3)c(SCc3ccccc3)nc2c(OC)c1OC,broth dilution,,,> 128 µg/mL
COc1c(N2C[C@@H]3CCCN[C@@H]3C2)c(F)cc2c(=O)c(C(=O)O)cn(C3CC3)c12,agar dilution,ATCC29213,,0.5 µg/mL
N#CC(C#N)=C1SC(C(=O)c2ccc(Nc3cnccn3)cc2)=NN1c1ccccc1,broth dilution,ATCC25923,,50 µg/mL
CC[C@H]1OC(=O)[C@H](C)[C@@H](O[C@H]2C[C@@](C)(OC)[C@@H](O)[C@H](C)O2)[C@H](C)[C@@H](O[C@@H]2O[C@H](C)C[C@H](N(C)C)[C@H]2O)[C@](C)(O)C[C@@H](C)CN(C)[C@H](C)[C@@H](O)[C@]1(C)O,broth dilution,USA300,,> 64 µg/mL
Cc1cc(Nc2nnc(-c3n[nH]c4ccc(C)cc34)s2)cc([N+](=O)[O-])c1,,ATCC29213,,78 µg/mL
O=C1/C(=C/c2ccc3ccccc3c2O)NC(=S)N1c1ccccc1,broth dilution,ATCC6538,,22 µg/mL
COc1ccc(N2N=C(C(=O)c3ccc(Nc4cnccn4)cc3)SC2=C(C#N)C#N)cc1,broth dilution,ATCC25923,,3.12 µg/mL
c1ccc(CSc2nc3ccc(-c4ccccc4)cc3cc2CNCCC2CCN(C3CCCC3)CC2)cc1,broth dilution,,,8 µg/mL
CC(=O)NC[C@H]1CN(c2ccc(N3CCOCC3)c(F)c2)C(=O)O1,broth dilution,ATCC29213,,1 µg/mL
Brc1ccc2nc(SCc3ccccc3)c(CNCCC3CCN(C4CCCC4)CC3)cc2c1,broth dilution,,,32 µg/mL
[H]/N=C(\N/C(=N/[H])NCCCCCCNC(=N)NC(=N)Nc1ccc(Cl)cc1)Nc1ccc(Cl)cc1,,MSSA,,0.5 µM
C[C@H]1COc2c(N3CCN(C)CC3)c(F)cc3c(=O)c(C(=O)O)cn1c23,broth dilution,ATCCBAA44,18 h,50 µM
CCCCCCC#Cc1cncc(-c2nnc(SCc3ccc(Cl)cc3)n2CCCN)c1,broth dilution,ATCC29213,,8 µg/mL
CC(=O)C1=NN(c2ccc([N+](=O)[O-])cc2)C(=C(C#N)C(=O)c2ccc(Nc3cnccn3)cc2)S1,broth dilution,ATCC25923,,6.25 µg/mL
Cc1ccc2[nH]nc(-c3nnc(Nc4ccc(Cl)c(Br)c4)s3)c2c1,,ATCC29213,,204 µg/mL
CN[C@H](CC(C)C)C(=O)N[C@H]1C(=O)N[C@@H](CC(N)=O)C(=O)N[C@H]2C(=O)N[C@H]3C(=O)N[C@H](C(=O)N[C@H](C(=O)O)c4cc(O)cc(O)c4-c4cc3ccc4O)[C@H](O)c3ccc(c(Cl)c3)Oc3cc2cc(c3O[C@@H]2O[C@H](CO)[C@@H](O)[C@H](O)[C@H]2O[C@H]2C[C@](C)(N)[C@H](O)[C@H](C)O2)Oc2ccc(cc2Cl)[C@H]1O,,MRSA,,0.5 µg/mL
CCCCCCC#Cc1cncc(-c2nnc(SCc3cc(C(F)(F)F)cc(C(F)(F)F)c3)n2CCCN)c1,broth dilution,MRSA,,4 µg/mL
Cc1ccc2[nH]nc(-c3nnc(Nc4ccc(C(F)(F)F)cc4)s3)c2c1,,ATCC29213,,14.4 µg/mL
CC[C@H]1OC(=O)[C@H](C)[C@@H](O[C@H]2C[C@@](C)(OC)[C@@H](O)[C@H](C)O2)[C@H](C)[C@@H](O[C@@H]2O[C@H](C)C[C@H](N(C)C)[C@H]2O)[C@](C)(O)C[C@@H](C)C(=O)[C@H](C)[C@@H](O)[C@]1(C)O,broth dilution,ATCCBAA44 BAA44,,> 64 µg/mL
CCCCCCC#Cc1cncc(-c2nnc(SCc3cc([N+](=O)[O-])cc([N+](=O)[O-])c3)n2CCCN)c1,broth dilution,ATCC29213,,8 µg/mL
Cc1ccc2[nH]nc(-c3nnc(Nc4ccc(Cl)c(Cl)c4)s3)c2c1,,ATCC29213,,97.5 µg/mL
CN[C@H](CC(C)C)C(=O)N[C@H]1C(=O)N[C@@H](CC(N)=O)C(=O)N[C@H]2C(=O)N[C@H]3C(=O)N[C@H](C(=O)N[C@H](C(=O)O)c4cc(O)cc(O)c4-c4cc3ccc4O)[C@H](O)c3ccc(c(Cl)c3)Oc3cc2cc(c3O[C@@H]2O[C@H](CO)[C@@H](O)[C@H](O)[C@H]2O[C@H]2C[C@](C)(N)[C@H](O)[C@H](C)O2)Oc2ccc(cc2Cl)[C@H]1O,broth dilution,ATCCBAA44 BAA44,,1 µg/mL
